In ChEMBL document CHEMBL5150051, “Identification and Characterization of a Novel Indoleamine 2,3-Dioxygenase 1 Protein Degrader for Glioblastoma” (J Med Chem, 2022):
Active and inactive are the calls of the source. The rule behind the calls is not given here.

Experiments:
[1] = Toxicity in C57BL/6 mouse assessed as body weight change at 10 to 100 mg/kg, ip treated 5 days/week for 3 weeks; format: organism-based; settings: in vivo, 504 h, dose 10-100 mg/kg
Summary of the method: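 Male C57BL/6 mice dosed ip with vehicle or compound at 10, 25, 50 or 100 mg/kg, 5 days/week for 3 weeks. Body weight recorded every 2–3 days. n = 3 mice/dose, mean ± SEM.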

[2] = target: T1, Protein cereblon/Indoleamine 2,3-dioxygenase 1 (Homo sapiens, UniProt P14902+Q96SW2); test: Protac activity at CRBN/IDO1 in IFNgamma-stimulated human PC-3 cells assessed as decrease in kynurenine level at 10 uM measured after 24 hrs by Ehrlich's test; format: cell-based
Target sequence in this assay (P14902 whole entry, looked up): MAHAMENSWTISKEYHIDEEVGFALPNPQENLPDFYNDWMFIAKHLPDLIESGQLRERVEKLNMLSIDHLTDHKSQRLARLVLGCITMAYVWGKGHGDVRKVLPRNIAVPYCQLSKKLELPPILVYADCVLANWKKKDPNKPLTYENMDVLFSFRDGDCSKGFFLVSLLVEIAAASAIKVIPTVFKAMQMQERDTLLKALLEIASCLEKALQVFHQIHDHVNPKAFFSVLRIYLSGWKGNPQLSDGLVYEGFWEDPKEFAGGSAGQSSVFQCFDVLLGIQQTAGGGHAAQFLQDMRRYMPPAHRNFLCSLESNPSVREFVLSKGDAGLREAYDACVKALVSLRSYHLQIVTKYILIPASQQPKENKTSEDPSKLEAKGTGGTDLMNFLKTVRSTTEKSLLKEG
Target sequence in this assay (Q96SW2 whole entry, looked up): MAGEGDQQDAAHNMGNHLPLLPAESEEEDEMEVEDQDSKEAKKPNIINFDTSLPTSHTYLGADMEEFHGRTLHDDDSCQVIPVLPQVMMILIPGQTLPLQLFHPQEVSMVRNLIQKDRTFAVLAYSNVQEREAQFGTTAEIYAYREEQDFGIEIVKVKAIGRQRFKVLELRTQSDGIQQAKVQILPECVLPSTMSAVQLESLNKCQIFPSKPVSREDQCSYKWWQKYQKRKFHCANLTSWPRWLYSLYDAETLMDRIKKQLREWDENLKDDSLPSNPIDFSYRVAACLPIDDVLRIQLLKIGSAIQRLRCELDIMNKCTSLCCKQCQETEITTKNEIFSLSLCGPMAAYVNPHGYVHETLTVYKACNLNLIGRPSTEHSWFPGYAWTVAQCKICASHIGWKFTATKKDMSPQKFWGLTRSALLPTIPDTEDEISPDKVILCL

Mus musculus = test: In vivo Protac activity at IDO1/CRBN in luciferase-modified GL261 cells engrafted mouse cancer model assessed as increase in survival time measured at 25 mg/kg, ip treated 14 days post tumor implantation; settings: time 14 day
[3] = target: T2, Indoleamine 2,3-dioxygenase 1 (Homo sapiens, UniProt P14902); test: Binding affinity to IDO1 (unknown origin) assessed as binary complex stability by measuring half-life by bio-layer interferometry assay
Target sequence in this assay (P14902 whole entry, looked up): as the sequence (P14902 whole entry, looked up) above

[4] = target: T2, Indoleamine 2,3-dioxygenase 1; test: Inhibition of human IDO1 expressed in Escherichia coli BL21(DE3) using D-tryptophan as substrate assessed as formation of kynurenine production; settings: DDE = dose-dependent effect
Target sequence in this assay (P14902 whole entry, looked up): as above

[5] = target: T1, Protein cereblon/Indoleamine 2,3-dioxygenase 1; test: Protac activity at IDO1/CRBN in IFNgamma-stimulated human U87 cells assessed as IDO1 degradation by measuring decrease in protein level measured at 10 uM continuous upto 72 hrs by Western blotting analysis; settings: U87 cell
Target sequence in this assay (P14902 whole entry, looked up): as above
Target sequence in this assay (Q96SW2 whole entry, looked up): as the sequence (Q96SW2 whole entry, looked up) above

[6] = target: T1, Protein cereblon/Indoleamine 2,3-dioxygenase 1; test: Protac activity at IDO1/CRBN in IFNgamma-stimulated human OVCAR-5 cells assessed as IDO1 degradation by measuring decrease in intracellular protein level measured after 24 hrs by Western blotting analysis; format: cell-based; settings: dose 1-10 µM, DDE = dose-dependent effect
Target sequence in this assay (P14902 whole entry, looked up): as the sequence (P14902 whole entry, looked up) above
Target sequence in this assay (Q96SW2 whole entry, looked up): as the sequence (Q96SW2 whole entry, looked up) above

[7] = target: T1, Protein cereblon/Indoleamine 2,3-dioxygenase 1; test: Protac activity at CRBN/IDO1-FLAG expressed in human U87 cells assessed as IDO1 degradation in intracellular cytoplasmic compartment measured at 1 to 10 uM after 24 hrs by Western blotting analysis; format: subcellular; settings: Cytoplasm, dose 1-10 µM
Target sequence in this assay (P14902 whole entry, looked up): as the sequence (P14902 whole entry, looked up) above
Target sequence in this assay (Q96SW2 whole entry, looked up): as the sequence (Q96SW2 whole entry, looked up) above

[8] = target: T2, Indoleamine 2,3-dioxygenase 1; test: Binding affinity to IDO1 (unknown origin) assessed as dissociation constant by bio-layer interferometry assay
Summary of the method: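 Bio-layer interferometry measured binding to IDO1 at 30 °C in PBS with 0.5% DMSO. Kd, kon and koff were derived.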
Target sequence in this assay (P14902 whole entry): as the sequence (P14902 whole entry, looked up) above

[9] = target: T1, Protein cereblon/Indoleamine 2,3-dioxygenase 1; test: Protac activity at CRBN/IDO1 in IFNgamma-stimulated human CD18 cells assessed as decrease in kynurenine level at 10 uM measured after 24 hrs by Ehrlich's test; format: cell-based; settings: CD18 cell
Target sequence in this assay (P14902 whole entry, looked up): as above
Target sequence in this assay (Q96SW2 whole entry, looked up): as the sequence (Q96SW2 whole entry, looked up) above

[10] = target: T1, Protein cereblon/Indoleamine 2,3-dioxygenase 1; test: Protac activity at CRBN/IDO1-FLAG expressed in human U87 cells assessed as IDO1 degradation at 10 uM measured in presence of IDO1 inhibitor BGB-7204 by immunoprecipitated ubiquitination assay; format: cell-based
Target sequence in this assay (P14902 whole entry, looked up): as the sequence (P14902 whole entry, looked up) above
Target sequence in this assay (Q96SW2 whole entry, looked up): as the sequence (Q96SW2 whole entry, looked up) above

[11] = Drug uptake in C57BL/6 mouse serum at 10 to 100 mg/kg, ip treated 5 days/week for 3 weeks by LC/MS/MS analysis; format: ADME, organism-based; settings: in vivo, 504 h, dose 10-100 mg/kg
Summary of the method: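 Male C57BL/6 mice dosed ip at 10, 25, 50 or 100 mg/kg, 5 days/week for 3 weeks, alongside vehicle. After 3 weeks, serum and brain homogenate were analysed by mass spectrometry for drug level; mean ± SEM, n = 3 mice/dose.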

[12] = target: T1, Protein cereblon/Indoleamine 2,3-dioxygenase 1; test: Protac activity at IDO1/CRBN in IFNgamma-stimulated human PC-3 cells assessed as IDO1 degradation by measuring decrease in intracellular protein level measured after 24 hrs by Western blotting analysis; format: cell-based; settings: dose 1-10 µM, DDE = dose-dependent effect
[13] = target: T1, Protein cereblon/Indoleamine 2,3-dioxygenase 1; test: Protac activity at IDO1/CRBN in human U87 cells assessed as IDO1 degradation at 10 uM measured after compound washout by Western blotting analysis relative to control; format: cell-based
Summary of the method: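 U87 cells exposed to PROTAC for 24 h, after which compound was fully withdrawn from the medium and culture continued without it for up to 48 h. IDO1 levels then assessed by western blot.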

[14] = target: T1, Protein cereblon/Indoleamine 2,3-dioxygenase 1; test: Protac activity at CRBN/IDO1 in 50 ng/mL IFNgamma-stimulated human U87 cells assessed as IDO1 degradation by measuring decrease in protein level measured at 0.1 to 10 uM after 24 hrs by Western blotting analysis; settings: dose 0.1-10 µM
[15] = Cmax in C57BL/6 mouse brain at 25 mg/kg, ip; format: ADME, organism-based; parameters: dose 25 mg/kg, route ip
[16] = target: T1, Protein cereblon/Indoleamine 2,3-dioxygenase 1; test: Protac activity at IDO1/CRBN in IFNgamma-stimulated human GBM43 cells assessed as IDO1 degradation measured after 24 hrs by Western blotting analysis; format: cell-based, GBM43 cell
Summary of the method: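 GBM43 cells stimulated with 50 ng/mL human IFNγ for 24 h, then treated across 0.01 to 30 μM for 24 h. IDO1 was quantified by western blot densitometry as percent of IFNγ-induced untreated level. DC50 came from the dose-response curve; n = 3 independent experiments, mean ± SEM.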

[17] = target: T1, Protein cereblon/Indoleamine 2,3-dioxygenase 1; test: Protac activity at CRBN/IDO1 non-enzyme mediated NF-kappaB signal in IFNgamma-stimulated human U87 cells assessed as decrease in p65 phosphorylation at 0.1 to 10 uM measured after 24 hrs Western blotting assay; format: cell-based; settings: dose 0.1-10 µM
Summary of the method: (§1)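 IFNγ-stimulated cells were induced for 24 h, then treated at several concentrations for 24 h. Lysates were western blotted for IDO1, phospho-p65, total p65 and GAPDH.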

[18] = target: T1, Protein cereblon/Indoleamine 2,3-dioxygenase 1; test: Protac activity at CRBN/IDO1 in human U87 cells assessed as decrease in phosphorylated NF-kappaB p65 in nucleus at 1 to 10 uM measured after 24 hrs by Western blot analysis; format: cell-based; settings: dose 1-10 µM
[19] = target: T1, Protein cereblon/Indoleamine 2,3-dioxygenase 1; test: Protac activity at CRBN/IDO1 non-enzyme mediated NF-kappaB signal in IFNgamma-stimulated human GBM43 cells assessed as decrease in p65 phosphorylation at 0.1 to 10 uM measured after 24 hrs Western blotting assay; format: cell-based; settings: GBM43 cell, dose 0.1-10 µM; summary of the method: as §1
[20] = target: T1, Protein cereblon/Indoleamine 2,3-dioxygenase 1; test: Protac activity at IDO1/CRBN in IFNgamma-stimulated human KNS-42 cells assessed as IDO1 degradation measured after 24 hrs by Western blotting analysis; format: cell-based; settings: dose 0.1-10 µM, DDE = dose-dependent effect
[21] = target: T1, Protein cereblon/Indoleamine 2,3-dioxygenase 1; test: Protac activity at CRBN/IDO1-FLAG expressed in human U87 cells assessed as IDO1 degradation in intracellular nuclear compartment measured at 1 to 10 uM after 24 hrs by Western blotting analysis; format: subcellular; settings: Nucleus, dose 1-10 µM
[22] = target: T1, Protein cereblon/Indoleamine 2,3-dioxygenase 1; test: Protac activity at IDO1/CRBN in IFNgamma-stimulated human U87 cells assessed as IDO1 degradation by measuring decrease in protein level measured after 24 hrs by Western blotting analysis; format: cell-based; settings: dose 0.1-10 µM, DDE = dose-dependent effect
Summary of the method: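 U87 cells given human IFNγ 50 ng/mL for 24 h to induce IDO1, then PROTAC over a dose range starting at 0.01 μM and rising to 30 μM for 24 h. Western blot read-out. IDO1 band densitometry normalized to untreated samples and fitted to give DC50, the concentration giving 50% IDO1 degradation. n = 3 independent experiments, mean ± SEM.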

For `C[C@@H](C(=O)Nc1ccc(OC2CCN(C(=O)CCOCCOCCNc3cccc4c3C(=O)N(C3CCC(=O)NC3=O)C4=O)CC2)cc1)[C@H]1CC[C@@H](c2ccnc3ccc(F)cc32)CC1` (some centres undefined), the Activity [1] was “Non-Toxic”, the inhibition [2] was “Active” and the Time (Mus musculus) was 45 days. The T1/2 [3] was 16 s, the Activity [4] was “Dde” and the Activity [5] was “Active”. The Activity [6] was “Dde”, the Activity [7] was “Active” and the Kd [8] was 0.64 µM. The inhibition [9] was “Active”, the Activity [10] was “Active” and the Drug uptake [11] was “Active”. The Activity [12] was “Dde”, the Activity [13] was “Active” and the Activity [14] was “Active”. For the same compound, the Cmax [15] was 2 µM, the EC50 [16] was 0.544 µM and the Activity ([16]; GBM43 cell, dose 1-10 µM, DDE = dose-dependent effect) was “Dde”. For the same compound, the Activity [17] was “Active”, the Activity [18] was “Active” and the inhibition [19] was “Active”. The Activity [20] was “Dde”, the Activity [21] was “Active” and the Activity [22] was “Dde”.
